Results: ChEMBL document CHEMBL1132360, “N-Substituted (2,3-dihydro-1,4-benzodioxin-2-yl)methylamine derivatives as D(2) antagonists/5-HT(1A) partial agonists with potential as atypical antipsychotic agents” (J Med Chem, 1999)

Tests used:
[1] = target: T1, 5-hydroxytryptamine receptor 1A (Rattus norvegicus, UniProt P19327); assay: Binding affinity towards 5-hydroxytryptamine 1A receptor from rat brain using [3H]-8-OH-DPAT as radioligand
T1 sequence (P19327 whole entry): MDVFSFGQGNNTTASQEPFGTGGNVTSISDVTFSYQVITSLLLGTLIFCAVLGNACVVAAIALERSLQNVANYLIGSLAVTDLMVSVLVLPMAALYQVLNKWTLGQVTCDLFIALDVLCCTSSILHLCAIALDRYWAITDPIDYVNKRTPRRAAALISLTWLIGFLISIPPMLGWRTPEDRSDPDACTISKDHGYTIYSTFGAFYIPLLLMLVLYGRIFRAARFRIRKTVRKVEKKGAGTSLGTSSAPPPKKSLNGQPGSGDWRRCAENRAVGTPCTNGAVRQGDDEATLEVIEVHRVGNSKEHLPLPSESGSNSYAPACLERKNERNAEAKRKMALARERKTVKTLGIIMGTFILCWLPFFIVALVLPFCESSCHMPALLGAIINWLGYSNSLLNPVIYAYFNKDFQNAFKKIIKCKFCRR

[2] = target: T2, Adrenergic receptor alpha-1 (Homo sapiens, UniProt P35348+P25100+P35368); assay: Binding affinity towards Alpha-1 adrenergic receptor in human cortex membranes; type: cell membranes
T2 sequence (P35348 whole entry): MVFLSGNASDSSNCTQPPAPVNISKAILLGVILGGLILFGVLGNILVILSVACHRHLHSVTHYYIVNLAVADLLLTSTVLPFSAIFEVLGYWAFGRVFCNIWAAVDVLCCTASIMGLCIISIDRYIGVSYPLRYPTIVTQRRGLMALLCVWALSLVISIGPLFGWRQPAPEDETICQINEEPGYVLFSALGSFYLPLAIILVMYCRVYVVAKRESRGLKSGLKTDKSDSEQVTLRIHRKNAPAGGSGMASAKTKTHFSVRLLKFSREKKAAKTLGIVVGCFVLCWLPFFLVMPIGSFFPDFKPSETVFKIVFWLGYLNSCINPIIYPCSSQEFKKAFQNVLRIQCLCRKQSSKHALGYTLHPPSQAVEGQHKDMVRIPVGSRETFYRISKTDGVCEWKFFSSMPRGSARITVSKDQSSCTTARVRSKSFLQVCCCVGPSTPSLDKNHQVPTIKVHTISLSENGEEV
T2 sequence (P25100 whole entry): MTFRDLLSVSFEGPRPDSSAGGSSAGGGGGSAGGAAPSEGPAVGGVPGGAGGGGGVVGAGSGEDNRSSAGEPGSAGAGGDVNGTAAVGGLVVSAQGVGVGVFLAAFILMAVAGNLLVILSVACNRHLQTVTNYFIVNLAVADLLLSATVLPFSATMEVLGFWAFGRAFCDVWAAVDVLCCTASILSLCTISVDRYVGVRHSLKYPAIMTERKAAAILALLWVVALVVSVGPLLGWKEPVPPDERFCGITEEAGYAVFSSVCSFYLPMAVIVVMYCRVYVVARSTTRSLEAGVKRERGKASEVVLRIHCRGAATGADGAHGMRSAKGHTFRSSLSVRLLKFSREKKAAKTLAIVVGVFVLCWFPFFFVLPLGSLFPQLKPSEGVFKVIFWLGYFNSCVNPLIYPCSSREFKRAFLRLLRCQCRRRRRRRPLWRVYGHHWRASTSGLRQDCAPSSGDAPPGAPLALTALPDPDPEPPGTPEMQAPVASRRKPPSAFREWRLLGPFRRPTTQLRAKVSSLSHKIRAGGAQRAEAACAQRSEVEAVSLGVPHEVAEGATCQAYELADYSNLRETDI
T2 sequence (P35368 whole entry): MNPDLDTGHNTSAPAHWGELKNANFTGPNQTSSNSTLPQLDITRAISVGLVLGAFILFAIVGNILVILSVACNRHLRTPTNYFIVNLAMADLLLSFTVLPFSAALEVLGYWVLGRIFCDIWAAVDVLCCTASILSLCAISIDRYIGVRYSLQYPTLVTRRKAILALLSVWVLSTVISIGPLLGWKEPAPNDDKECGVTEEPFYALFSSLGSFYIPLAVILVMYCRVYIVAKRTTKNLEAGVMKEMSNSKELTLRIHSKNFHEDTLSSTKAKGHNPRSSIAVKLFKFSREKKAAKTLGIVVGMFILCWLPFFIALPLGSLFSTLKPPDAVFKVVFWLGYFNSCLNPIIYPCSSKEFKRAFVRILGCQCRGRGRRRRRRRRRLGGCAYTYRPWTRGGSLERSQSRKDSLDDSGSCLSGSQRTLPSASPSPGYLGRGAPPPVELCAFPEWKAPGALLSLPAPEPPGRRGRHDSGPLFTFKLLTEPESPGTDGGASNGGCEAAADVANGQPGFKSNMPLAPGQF

[3] = test system: Mus musculus; assay: Antagonistic activity against apomorphine induced climbing in the mouse after po administration; type: functional
Summary of the method: (§1)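 Male CD1 mice (20–25 g), groups of 10, dosed po with compound or vehicle ([…]) at set times before apomorphine 0.88 mg/kg sc. Each mouse placed in an inverted open-ended wire cage; climbing scored 0–2 at 10 and 20 min after apomorphine.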

[4] = test system: Mus musculus; assay: The compound was tested for antagonistic activity against apomorphine induced climbing in the mouse, percentages are for reduction in climbing after peroral administration; type: functional; details: po
Summary of the method: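 Groups of 10 male CD1 mice (20–25 g) dosed po with test compound or vehicle at set times before apomorphine 0.88 mg/kg sc. Mice were placed singly in inverted wire cages and climbing was scored 0–2 at 10 and 20 min after apomorphine. Percent reduction in climbing is given at the stated dose.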

[5] = test system: Rattus norvegicus; assay: The compound was tested in vivo for induction of catalepsy in rat after ip administration; type: functional
Summary of the method: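 Male rats (130–190 g), groups of five, injected ip with compound solution (1 mL/kg). Catalepsy assessed at three times by placing each paw on a 45 mm rubber bung; a paw held 15 s scores 1 (group maximum 20 = 100%). ED50 from percent catalepsy at the final reading, by adapted Litchfield–Wilcoxon.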

[6] = test system: Mus musculus; assay: The compound was tested for antagonistic activity against apomorphine induced climbing in the mouse after po administration; type: functional; summary of the method: as §1
[7] = target: T3, 5-hydroxytryptamine receptor 1A (Rattus norvegicus) (UniProt P19327); assay: The compound was tested binding affinity against 5-hydroxytryptamine 1A receptor from rat brain using [3H]8-OH-DPAT as radioligand at 10e-6 M.
T3 sequence (whole entry): T1 sequence (P19327 whole entry)
Summary of the method: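 Adult male CD rat hippocampal membranes (endogenous 5-HT removed by 37 °C, 10 min incubation) in 50 mM Tris-HCl pH 7.7 plus CaCl2, ascorbate, pargyline; incubated with 2 nM [3H]8-OH-DPAT and test compound at 10⁻⁶ M, 30 min, 25 °C; 10 μM 5-HT defines nonspecific binding. Specific binding with and without compound gives percent displacement.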

[8] = target: Adrenergic receptor alpha-1 (Homo sapiens) (UniProt P35348+P25100+P35368); assay: Compound was tested for binding affinity towards Alpha-1 adrenergic receptor in human cortex membranes; type: cell membranes; details: concentration not given here
Summary of the method: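 Postmortem human cortex membranes (stored −80 °C, final in 50 mM Tris-HCl pH 7.6) incubated with [3H]prazosin 0.1 nM and compound at 10⁻⁶ M or 10 concentrations, 30 min at 30 °C; phentolamine 5 μM defines nonspecific binding. Bound ligand by filtration and scintillation counting; Ki from IC50 by Cheng–Prusoff, ±SEM; percentages are displacement at 10⁻⁶ M.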

[9] = test system: Mus musculus; assay: Percent reduction in apomorphine induced climbing in mouse at 50 mg/Kg of compound given perorally; type: functional
Summary of the method: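 Male CD1 mice (20–25 g), groups of 10, given compound po (vehicle 0.1 mL/kg) at 50 mg/kg before apomorphine 0.88 mg/kg sc. Climbing in inverted open-ended wire cages scored 0–2 at 10 and 20 min after apomorphine; percent reduction in climbing at that dose reported.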

Row | Structure (SMILES) | Ki [1] [nM] | Ki [2] [nM] | ED50 [3] [mg/kg] | ED50 [5] [mg/kg] | also measured
1 | COc1ccccc1N1CCC(CNC[C@@H]2COc3ccccc3O2)CC1 | 37 | 74 | 38 |  | 
2 | CN1CCN(C2=Nc3cc(Cl)ccc3Nc3ccccc32)CC1 [CLOZAPINE] |  |  |  | 33.9 | ED50 [4]: 9.5 mg/kg
3 | c1cnc(NCC2CCN(CC3COc4ccccc4O3)CC2)nc1 (stereo in doubt; 9) | 463 | 208 |  |  | 
4 | c1ccc(N2CCC(CNCC3COc4ccccc4O3)CC2)nc1 (stereo in doubt; 12) [listing 1 of 2 here] |  |  | 23 |  | 
5 | O=C(CCCN1CCC(O)(c2ccc(Cl)cc2)CC1)c1ccc(F)cc1 [HALOPERIDOL] |  |  |  | 0.44 | ED50 [4]: 0.16 mg/kg
6 | COc1cccc(N2CCC(CNCC3COc4ccccc4O3)CC2)c1 (centres undefined) |  |  |  |  | Reduction [6]: 45%
7 | Cc1cc2c(s1)Nc1ccccc1N=C2N1CCN(C)CC1 [OLANZAPINE] |  |  | 4.87 | 6.07 | 
8 | Clc1ccccc1N1CCC(CNCC2COc3ccccc3O2)CC1 (centres undefined) | 17 | 94 |  |  | 
9 | c1ccc(N2CCC(CNCC3COc4ccccc4O3)CC2)nc1 (stereo in doubt; 13) [listing 1 of 2 here] |  |  |  |  | inhibition [7]: 82%; inhibition [8]: 84%
10 | COc1ccccc1N1CCC(CNCC2COc3cccc(O)c3O2)CC1 (centres undefined) |  | > 500 | 33 |  | inhibition [7]: 94%
11 | COc1cccc2c1OC(CNCC1CCN(c3ncccn3)CC1)CO2 (centres undefined) | 0.6 | 2.3 | 2.4 |  | 
12 | c1ccc(N2CCC(CNCC3COc4ccccc4O3)CC2)cc1 (centres undefined) | 29 | 47 | 39 |  | 
13 | c1cnc(NCC2CCN(CC3COc4ccccc4O3)CC2)nc1 (stereo in doubt; 8) | 21 | 23 |  |  | 
14 | COc1cccc2c1OCC(CNCC1CCN(c3ncccn3)CC1)O2 (centres undefined) | 128 | 234 |  |  | 
15 | Cc1nc2n(c(=O)c1CCN1CCC(c3noc4cc(F)ccc34)CC1)CCCC2 [RISPERIDONE] |  |  |  | 1.75 | ED50 [4]: 0.3 mg/kg
16 | c1ccc2c(c1)OCC(CNCC1CCN(c3cccc4c3OCC4)CC1)O2 (centres undefined) | 3 | 33 | 18 | 107 | 
17 | c1cnc(NCCCNCC2COc3ccccc3O2)nc1 (centres undefined) | 3.1 |  | 6 |  | 
18 | c1cnc(N2CCC(CNC[C@@H]3COc4ccccc4O3)CC2)nc1 | 25 | 117 |  |  | Reduction [9]: 77%
19 | CC1Oc2ccccc2OC1CNCC1CCN(c2ncccn2)CC1 (centres undefined) | > 500 | > 500 | 134 | 775 | 
20 | c1ccc(N2CCC(CNCC3COc4ccccc4O3)CC2)nc1 (stereo in doubt; 13) [listing 2 of 2 here] |  |  |  |  | Reduction [9]: 55%
21 | CC1(CNCC2CCN(c3ncccn3)CC2)COc2ccccc2O1 (centres undefined) | 195 | 132 |  |  | 
22 | c1ccc2c(c1)OCC(CNCC1CCN(c3cccc4c3OCCO4)CC1)O2 (centres undefined) | 18 | 38 | 32 | > 200 | 
23 | COc1ccccc1NCC1CCN(CC2COc3ccccc3O2)CC1 (centres undefined) | 20 | 20 | 62 |  | 
24 | c1cnc(N2CCC(CNC[C@H]3COc4ccccc4O3)CC2)nc1 | 2.7 | 18 | 9 | 44 | 
25 | CN(CC1CCN(c2ncccn2)CC1)CC1COc2ccccc2O1 (centres undefined) |  | 348 |  |  | inhibition [7]: 85%
26 | COc1ccc(N2CCC(CNCC3COc4ccccc4O3)CC2)cc1 (centres undefined) | 15 | 44 | 11 |  | 
27 | COc1ccccc1N1CCC(CNCC2COc3cccc(F)c3O2)CC1 (centres undefined) | 16 | 12 | 4 | 23 | 
28 | COc1ccccc1N1CCC(CNC[C@H]2COc3ccccc3O2)CC1 | 8 | 23 | 7 | 50 | 
29 | c1ccc(N2CCC(CNCC3COc4ccccc4O3)CC2)nc1 (stereo in doubt; 12) [listing 2 of 2 here] |  |  |  |  | inhibition [7]: 98%; inhibition [8]: 98%
